Test results published in ChEMBL document CHEMBL1136894, “New antituberculotics originated from salicylanilides with promising in vitro activity against atypical mycobacterial strains” (Bioorg Med Chem, 2009).
≈ marks a conversion by molar mass, not a printed value.

Key:
[1] = test system: Mycobacterium tuberculosis; experiment: Antimycobacterial activity against Mycobacterium tuberculosis CNCTC My 331/88 after 14 days; format: functional; settings: CNCTC My 331/88, 336 h
Summary of the method: (§1)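 Broth dilution in Sula semisynthetic medium, compounds added as DMSO solutions at 250, 125, 62, 32, 16, 8, 4, 2 and 1. Strains came from the Czech National Collection of Type Cultures; the M. tuberculosis inoculum was diluted 10^-3. Cultures were incubated at 37 °C, and MIC was read after 7, 14 and 21 days.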

[2] = test system: Mycobacterium tuberculosis; experiment: Antimycobacterial activity against Mycobacterium tuberculosis CNCTC My 331/88 after 21 days; format: functional; settings: CNCTC My 331/88, 504 h; summary of the method: as §1
Mycobacterium avium [3] = experiment: Antimycobacterial activity against Mycobacterium avium CNCTC My 330/88 after 14 days; format: functional; settings: CNCTC My 330/88, 336 h; summary of the method: as §1
Mycobacterium avium [4] = experiment: Antimycobacterial activity against Mycobacterium avium CNCTC My 330/88 after 21 days; format: functional; settings: CNCTC My 330/88, 504 h; summary of the method: as §1
Mycobacterium kansasii [5] = experiment: Antimycobacterial activity against Mycobacterium kansasii CNCTC My 235/80 after 7 days; format: functional; settings: CNCTC My 235/80, 168 h
Summary of the method: (§2)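 Compounds were added as DMSO solutions to Sula semisynthetic medium at 250, 125, 62, 32, 16, 8, 4, 2 and 1 µmol/L. Two M. kansasii strains were used: CNCTC My 235/80 and clinical isolate 6509/96, each with strain dilution 10^-4. Incubation was at 37 °C, and MIC was read at 7, 14 and 21 days.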

Mycobacterium kansasii [6] = experiment: Antimycobacterial activity against Mycobacterium kansasii CNCTC My 235/80 after 14 days; format: functional; settings: CNCTC My 235/80, 336 h; summary of the method: as §2
Mycobacterium kansasii [7] = experiment: Antimycobacterial activity against Mycobacterium kansasii CNCTC My 235/80 after 21 days; format: functional; settings: CNCTC My 235/80, 504 h; summary of the method: as §2
Mycobacterium kansasii [8] = experiment: Antimycobacterial activity against Mycobacterium kansasii isolate 6509/96 after 7 days; format: functional; settings: isolate 6509/96, 168 h; summary of the method: as §2
Mycobacterium kansasii [9] = experiment: Antimycobacterial activity against Mycobacterium kansasii isolate 6509/96 after 14 days; format: functional; settings: isolate 6509/96, 336 h; summary of the method: as §2
Mycobacterium kansasii [10] = experiment: Antimycobacterial activity against Mycobacterium kansasii isolate 6509/96 after 21 days; format: functional; settings: isolate 6509/96, 504 h; summary of the method: as §2
[11] = Lipophilicity, log K by HPLC; format: physicochemical
Summary of the method: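 Capacity factors k were measured by RP-HPLC and log k was calculated from them.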

HCT-8 = experiment: Cytotoxicity against human HCT8 cells after 72 hrs by XTT assay; format: functional, cell-based; settings: HCT-8, 72 h
Summary of the method: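 HCT-8 cells were grown in EMEM with 5% FBS at 37 °C under 5% CO2. They were harvested with trypsin, seeded at 2 × 10^5 cells/mL and left 24 h. Medium was then replaced with compound in DMSO. DMSO-only wells served as the viability control and 20% DMSO as the cytotoxic control. Reagent was added for 4 h and absorbance read at 450 nm. Triplicates; EC50 reported.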

[12] = Selectivity index, ratio of EC50 for human HCT8 cells to MIC for Mycobacterium tuberculosis CNCTC My 331/88; format: functional, HCT-8
Summary of the method: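 SI is EC50 in HCT-8 cells divided by the M. tuberculosis MIC. HCT-8 cells were grown in EMEM with 5% FBS at 37 °C under 5% CO₂, trypsinised and seeded at 2 × 10⁵ cells/mL. After 24 h the medium was replaced with compound in DMSO. Controls were DMSO alone and 20% DMSO. Absorbance was read at 450 nm 4 h after reagent addition, in triplicate.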

[13] = Stability assessed as half life in phosphate buffer at pH 7.4 by UV-visible spectroscopy; format: physicochemical
Summary of the method: (§3)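 Compound in methanolic solution (10 or 20 µL) was added to tempered 7 × 10^-2 M phosphate buffer (2 mL) at pH 7.4 or 5.5, 37 °C. The absorbance decrease at 224 nm was followed by UV/vis.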

[14] = Stability assessed as half life in phosphate buffer at pH 5.5 by UV-visible spectroscopy; format: physicochemical; summary of the method: as §3

Compound | MIC [1] [µM] | MIC [2] [µM] | MIC (Mycobacterium avium [3]) [µM] | MIC (Mycobacterium avium [4]) [µM] | MIC (Mycobacterium kansasii [5]) [µM] | MIC (Mycobacterium kansasii [6]) [µM] | MIC (Mycobacterium kansasii [7]) [µM] | MIC (Mycobacterium kansasii [8]) [µM] | MIC (Mycobacterium kansasii [9]) [µM] | MIC (Mycobacterium kansasii [10]) [µM] | log K [11] | EC50 (HCT-8) [µM] | Ratio [12] | half-life [13] [min] | half-life [14] [min]
CC(C)[C@@H](NC(=O)OCc1ccccc1)C(=O)Oc1ccc(Cl)cc1C(=O)Nc1ccc(Br)cc1 | 2 (≈ 1.12 µg/mL) | 4 (≈ 2.24 µg/mL) | 16 (≈ 8.96 µg/mL) | 16 (≈ 8.96 µg/mL) | 4 (≈ 2.24 µg/mL) | 8 (≈ 4.48 µg/mL) | 8 (≈ 4.48 µg/mL) | 8 (≈ 4.48 µg/mL) | 8 (≈ 4.48 µg/mL) | 8 (≈ 4.48 µg/mL) | 0.9805 | 121 | 33.35 | 15 | 14.8
CC(C)[C@@H](NC(=O)OCc1ccccc1)C(=O)Oc1cc(Cl)ccc1C(=O)Nc1ccc(Cl)cc1 | 4 (≈ 2.06 µg/mL) | 4 (≈ 2.06 µg/mL) | 8 (≈ 4.12 µg/mL) | 16 (≈ 8.25 µg/mL) | 4 (≈ 2.06 µg/mL) | 8 (≈ 4.12 µg/mL) | 8 (≈ 4.12 µg/mL) | 4 (≈ 2.06 µg/mL) | 8 (≈ 4.12 µg/mL) | 8 (≈ 4.12 µg/mL) | 0.8816 | 107 | 13.75 | 20.4 | 20.3
O=C(N[C@H](Cc1ccccc1)C(=O)Oc1ccc(Cl)cc1C(=O)Nc1ccc(Br)cc1)OCc1ccccc1 | 2 (≈ 1.22 µg/mL) | 4 (≈ 2.43 µg/mL) | 8 (≈ 4.86 µg/mL) | 16 (≈ 9.73 µg/mL) | 2 (≈ 1.22 µg/mL) | 4 (≈ 2.43 µg/mL) | 4 (≈ 2.43 µg/mL) | 8 (≈ 4.86 µg/mL) | 8 (≈ 4.86 µg/mL) | 8 (≈ 4.86 µg/mL) | 1.1267 | 35.5 | 10.61 | 34.3 | 32.5
O=C(N[C@@H](Cc1ccccc1)C(=O)Oc1cc(Cl)ccc1C(=O)Nc1ccc(Cl)cc1)OCc1ccccc1 | 4 (≈ 2.25 µg/mL) | 4 (≈ 2.25 µg/mL) | 8 (≈ 4.51 µg/mL) | 8 (≈ 4.51 µg/mL) | 4 (≈ 2.25 µg/mL) | 8 (≈ 4.51 µg/mL) | 8 (≈ 4.51 µg/mL) | 4 (≈ 2.25 µg/mL) | 8 (≈ 4.51 µg/mL) | 8 (≈ 4.51 µg/mL) | 1.0304 | 82.9 | 20.73 | 25.3 | 21.9
O=C(N[C@H](Cc1ccccc1)C(=O)Oc1ccc(Cl)cc1C(=O)Nc1ccc(Cl)c(Cl)c1)OCc1ccccc1 | 2 (≈ 1.2 µg/mL) | 2 (≈ 1.2 µg/mL) | 16 (≈ 9.57 µg/mL) | 32 (≈ 19.1 µg/mL) | 4 (≈ 2.39 µg/mL) | 4 (≈ 2.39 µg/mL) | 8 (≈ 4.78 µg/mL) | 8 (≈ 4.78 µg/mL) | 8 (≈ 4.78 µg/mL) | 8 (≈ 4.78 µg/mL) | 1.303 | – | – | – | –
CC(C)[C@H](NC(=O)OCc1ccccc1)C(=O)Oc1ccc(Cl)cc1C(=O)Nc1cccc(Cl)c1 | 4 (≈ 2.06 µg/mL) | 4 (≈ 2.06 µg/mL) | 16 (≈ 8.25 µg/mL) | 16 (≈ 8.25 µg/mL) | 8 (≈ 4.12 µg/mL) | 16 (≈ 8.25 µg/mL) | 16 (≈ 8.25 µg/mL) | 8 (≈ 4.12 µg/mL) | 16 (≈ 8.25 µg/mL) | 16 (≈ 8.25 µg/mL) | 0.8972 | – | – | – | –
C[C@H](NC(=O)OCc1ccccc1)C(=O)Oc1ccc(Cl)cc1C(=O)Nc1ccc(Cl)c(Cl)c1 | 2 (≈ 1.04 µg/mL) | 4 (≈ 2.09 µg/mL) | 16 (≈ 8.35 µg/mL) | 32 (≈ 16.7 µg/mL) | 4 (≈ 2.09 µg/mL) | 4 (≈ 2.09 µg/mL) | 8 (≈ 4.17 µg/mL) | 8 (≈ 4.17 µg/mL) | 16 (≈ 8.35 µg/mL) | 16 (≈ 8.35 µg/mL) | 0.9408 | – | – | – | –
O=C(N[C@@H](Cc1ccccc1)C(=O)Oc1ccc(Cl)cc1C(=O)Nc1ccc(Br)cc1)OCc1ccccc1 | 4 (≈ 2.43 µg/mL) | 8 (≈ 4.86 µg/mL) | 16 (≈ 9.73 µg/mL) | 16 (≈ 9.73 µg/mL) | 4 (≈ 2.43 µg/mL) | 8 (≈ 4.86 µg/mL) | 8 (≈ 4.86 µg/mL) | 16 (≈ 9.73 µg/mL) | 16 (≈ 9.73 µg/mL) | 16 (≈ 9.73 µg/mL) | 1.1258 | – | – | – | –
O=C(N[C@@H](Cc1ccccc1)C(=O)Oc1ccc(Cl)cc1C(=O)Nc1cccc(Cl)c1)OCc1ccccc1 | 16 (≈ 9.01 µg/mL) | 16 (≈ 9.01 µg/mL) | 32 (≈ 18 µg/mL) | 62.5 (≈ 35.2 µg/mL) | 32 (≈ 18 µg/mL) | 32 (≈ 18 µg/mL) | 32 (≈ 18 µg/mL) | 32 (≈ 18 µg/mL) | 32 (≈ 18 µg/mL) | 32 (≈ 18 µg/mL) | 1.0465 | – | – | – | –
